# Assay results pooled from the literature.
# Compare with care: the assays were run in different laboratories.
Compound,target or system,test,test system,conditions,quantity,result
Cn1cc2c3c1C(=O)C(N)=CC3=[N+](C)CC2,HepG2,"cell growth or viability, MTT",,72 h,CC50,1000 nM
COc1ccc([C@@]23Oc4cc(OC)cc(OC)c4[C@@]24NC(C)=N[C@@]4(O)[C@H](C(=O)N(C)OC)[C@H]3c2ccccc2)cc1,,metabolic stability,"human, liver microsomes",,half-life,120 min
Cn1cc2c3c1C(=O)C(N)=CC3=NCC2,HepG2,"cell growth or viability, MTT",,72 h,CC50,2000 nM
CC(C)(N)CNC(=O)O[C@H]1CCC[C@@]2(C1)OOC1(O2)C2CC3CC(C2)CC1C3 (stereo partly drawn),,,"male CD-1 mouse, plasma","intravenous, 3 mg/kg",MRT(0-inf),32.5 min
CNC(C)Cc1ccc2c(c1)OCO2 (stereo not drawn),,metabolic stability,"human, liver microsomes",0.5 µM,half-life,> 150 min
NCCNC(=O)O[C@H]1CCC[C@@]2(C1)OOC1(O2)C2CC3CC(C2)CC1C3 (stereo partly drawn),,,"male CD-1 mouse, plasma","intravenous, 3 mg/kg",MRT(0-inf),35.2 min
CNC(C)Cc1ccc2n[se]nc2c1 (stereo not drawn),,metabolic stability,"human, liver microsomes",0.5 µM,half-life,> 150 min
COCC1=N[C@@]2(O)[C@H](C(=O)N(C)OC)[C@@H](c3ccccc3)[C@]3(c4ccc(OC)cc4)Oc4cc(OC)cc(OC)c4[C@]23N1,,metabolic stability,"human, liver microsomes","1 µM, pH 7.4",half-life,24.8 min
CN1CCN(S(=O)(=O)c2cc([N+](=O)[O-])ccc2N(CCOS(C)(=O)=O)CCOS(C)(=O)=O)CC1,,,"female SCID mouse, plasma","intraperitoneal, 25 mg/kg",MRT(0-inf),25.2 min
